According to ChEMBL document CHEMBL2040757, “New N-arylamino biquinoline derivatives: synthesis, antimicrobial, antituberculosis, and antimalarial evaluation” (Eur J Med Chem, 2012):
In brackets after ≈: the same amount, converted by molar mass.

Key:
Streptococcus pneumoniae = assay: Antibacterial activity against Streptococcus pneumoniae MTCC 1936 by broth microdilution method; type: functional
How it was run: (§1)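 Broth microdilution per NCCLS, with serial dilutions in Mueller Hinton broth and DMSO as diluent. Tubes were incubated overnight at 37 °C. MIC was the lowest concentration giving no visible growth, with the control organism's MIC read to verify concentrations. Tubes without growth were subcultured overnight at 37 °C to judge bacteriostatic versus bactericidal action.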

Bacillus subtilis = assay: Antibacterial activity against Bacillus subtilis MTCC 441 by broth microdilution method; type: functional; how it was run: as §1
Clostridium tetani = assay: Antibacterial activity against Clostridium tetani MTCC 449 by broth microdilution method; type: functional
[1] = test system: Mycobacterium tuberculosis; assay: Growth inhibition of Mycobacterium tuberculosis H37Rv at 6.25 ug/mL after 12 to 28 days relative to control; type: functional
Escherichia coli = assay: Antibacterial activity against Escherichia coli MTCC 443 by broth microdilution method; type: functional; how it was run: as §1
Aspergillus fumigatus = assay: Antifungal activity against Aspergillus fumigatus MTCC 3008 by broth microdilution method; type: functional
Plasmodium falciparum = assay: Antimalarial activity against trophozoite stage of chloroquine-sensitive Plasmodium falciparum 3D7 infected in human erythrocytes after 48 hrs; type: functional, organism-based; settings: 3D7, 48 h
How it was run: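 Parasites were kept in continuous culture in A+ human erythrocytes in RPMI with 10% human serum. Sorbitol-synchronized trophozoites at 1–2% parasitaemia and 2.5% haematocrit were exposed to serial dilutions (maximum 1 mg/ml; 0.02% final DMSO) for 48 h at 37 °C. Growth inhibition was measured; chloroquine and quinine served as positive controls. IC50 came from duplicate experiments.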

Vibrio cholerae = assay: Antibacterial activity against Vibrio cholerae MTCC 3906 by broth microdilution method; type: functional
Salmonella typhi = assay: Antibacterial activity against Salmonella typhi MTCC 98 by broth microdilution method; type: functional, Salmonella enterica subsp. enterica serovar Typhi; settings: Salmonella enterica
Candida albicans = assay: Antifungal activity against Candida albicans MTCC 227 by broth microdilution method; type: functional

SMILES	MIC (Streptococcus pneumoniae) [mg/L]	MIC (Bacillus subtilis) [mg/L]	MIC (Clostridium tetani) [mg/L]	inhibition at 6.25 µg/mL [1] [%]	MIC (Escherichia coli) [mg/L]	MIC (Aspergillus fumigatus) [mg/L]	IC50 (Plasmodium falciparum) [mg/L]	MIC (Vibrio cholerae) [mg/L]	MIC (Salmonella typhi) [mg/L]	MIC (Candida albicans) [mg/L]
Cc1ccc(NN2C(N)=C(C#N)C(c3cc4ccccc4nc3Cl)C3=C2CC(C)(C)CC3=O)cc1 (stereo not given)	500 (≈ 1030 µM)	250 (≈ 517 µM)	250 (≈ 517 µM)	8	200 (≈ 413 µM)	500 (≈ 1030 µM)	0.005 (≈ 0.0103 µM)	250 (≈ 517 µM)	200 (≈ 413 µM)	500 (≈ 1030 µM)
CC1(C)CC(=O)C2=C(C1)N(Nc1ccc(Cl)cc1)C(N)=C(C#N)C2c1cc2cc(Cl)ccc2nc1Cl (stereo not given)	200 (≈ 371 µM)	200 (≈ 371 µM)	200 (≈ 371 µM)	87	62.5 (≈ 116 µM)	> 1000	0.028 (≈ 0.052 µM)	100 (≈ 186 µM)	100 (≈ 186 µM)	> 1000
CC1(C)CC(=O)C2=C(C1)N(Nc1ccccc1)C(N)=C(C#N)C2c1cc2ccccc2nc1Cl (stereo not given)	200 (≈ 426 µM)	200 (≈ 426 µM)	250 (≈ 532 µM)	8	200 (≈ 426 µM)	> 1000	0.015 (≈ 0.0319 µM)	250 (≈ 532 µM)	250 (≈ 532 µM)	500 (≈ 1060 µM)
COc1ccc2nc(Cl)c(C3C(C#N)=C(N)N(Nc4ccc(F)cc4)C4=C3C(=O)CC(C)(C)C4)cc2c1 (stereo not given)	200 (≈ 386 µM)	250 (≈ 483 µM)	500 (≈ 965 µM)	22	125 (≈ 241 µM)	500 (≈ 965 µM)	0.25 (≈ 0.483 µM)	100 (≈ 193 µM)	125 (≈ 241 µM)	250 (≈ 483 µM)
COc1ccc(NN2C(N)=C(C#N)C(c3cc4cc(Cl)ccc4nc3Cl)C3=C2CC(C)(C)CC3=O)cc1 (stereo not given)	250 (≈ 468 µM)	250 (≈ 468 µM)	200 (≈ 374 µM)	22	250 (≈ 468 µM)	> 1000	0.026 (≈ 0.0486 µM)	250 (≈ 468 µM)	200 (≈ 374 µM)	100 (≈ 187 µM)
COc1ccc(NN2C(N)=C(C#N)C(c3cc4cc(C)ccc4nc3Cl)C3=C2CC(C)(C)CC3=O)cc1 (stereo not given)	100 (≈ 195 µM)	200 (≈ 389 µM)	500 (≈ 973 µM)	3	250 (≈ 486 µM)	> 1000	0.54 (≈ 1.05 µM)	500 (≈ 973 µM)	500 (≈ 973 µM)	> 1000
Cc1ccc2nc(Cl)c(C3C(C#N)=C(N)N(Nc4ccc(Cl)cc4)C4=C3C(=O)CC(C)(C)C4)cc2c1 (stereo not given)	250 (≈ 482 µM)	500 (≈ 964 µM)	250 (≈ 482 µM)	15	100 (≈ 193 µM)	1000 (≈ 1930 µM)	0.008 (≈ 0.0154 µM)	200 (≈ 386 µM)	200 (≈ 386 µM)	500 (≈ 964 µM)
COc1ccc(NN2C(N)=C(C#N)C(c3cc4ccccc4nc3Cl)C3=C2CC(C)(C)CC3=O)cc1 (stereo not given)	200 (≈ 400 µM)	500 (≈ 1000 µM)	250 (≈ 500 µM)	44	250 (≈ 500 µM)	> 1000	0.025 (≈ 0.05 µM)	250 (≈ 500 µM)	200 (≈ 400 µM)	> 1000
